TRPC6 act: activators of mouse TRPC6 channel. Q61143. HEK293-TRPC6 membrane potential dye fluorescence; hits give high values. B-score at 10 µM. actives 0.13% (n = 310,000). AID 2550;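 active = B-score of the integrated fluorescence ratio above library mean plus 3 SD, and starting fluorescence ratio within library mean plus 5 SD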;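 also: higher score means more depolarization so channel activation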
Target sequence (Q61143 whole entry, looked up): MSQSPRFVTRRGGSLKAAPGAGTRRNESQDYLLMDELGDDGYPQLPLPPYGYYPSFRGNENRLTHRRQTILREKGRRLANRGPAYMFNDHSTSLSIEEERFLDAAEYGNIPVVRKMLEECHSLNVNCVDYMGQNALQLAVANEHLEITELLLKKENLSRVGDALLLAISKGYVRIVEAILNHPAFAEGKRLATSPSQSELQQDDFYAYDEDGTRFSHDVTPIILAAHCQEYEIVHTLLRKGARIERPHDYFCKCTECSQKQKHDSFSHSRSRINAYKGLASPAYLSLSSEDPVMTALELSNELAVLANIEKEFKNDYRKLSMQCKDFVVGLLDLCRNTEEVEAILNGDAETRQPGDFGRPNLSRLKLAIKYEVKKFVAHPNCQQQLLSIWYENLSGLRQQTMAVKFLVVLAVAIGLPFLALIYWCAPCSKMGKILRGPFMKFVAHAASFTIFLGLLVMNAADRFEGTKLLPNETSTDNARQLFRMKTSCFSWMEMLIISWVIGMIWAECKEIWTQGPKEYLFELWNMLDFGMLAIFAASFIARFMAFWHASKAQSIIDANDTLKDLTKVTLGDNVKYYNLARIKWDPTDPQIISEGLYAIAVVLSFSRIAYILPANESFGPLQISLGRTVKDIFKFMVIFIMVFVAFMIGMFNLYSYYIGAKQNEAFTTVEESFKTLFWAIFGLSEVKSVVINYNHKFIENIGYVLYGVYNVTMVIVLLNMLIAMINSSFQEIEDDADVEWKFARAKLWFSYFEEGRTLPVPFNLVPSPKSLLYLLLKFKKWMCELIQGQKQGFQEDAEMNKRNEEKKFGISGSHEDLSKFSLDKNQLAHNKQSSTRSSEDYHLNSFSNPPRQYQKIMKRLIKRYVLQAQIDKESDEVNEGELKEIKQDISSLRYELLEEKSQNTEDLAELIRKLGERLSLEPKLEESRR
TRPC4 block: blocks the mouse TRPC4 cation channel; AID 2247; HEK293 TRPC4beta/mu-opioid, DAMGO-evoked Fluo4 calcium flux; hits give low values; Q9QUQ5; actives 0.39% (n = 300,000); B-score at 10 µM;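 active = B-score over 3 SD under the library average, no early fluorescence shift, positive overall ratio signal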
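Material: HEK293 cells with stable TRPC4beta plus mu-opioid receptor expression; probe or stimulus: DAMGO in two steps, submaximal then maximal; technique: Fluo4 calcium fluorescence by kinetic imaging, 5 s 1 Hz baseline; measure: integrated fluorescence ratio relative to baseline, converted to per-well B score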
TRPC4 agonist: TRPC4 (mouse) channel activation | Q9QUQ5 | HEK293 TRPC4beta/mu-opioid, Fluo4 calcium fluorescence; hits give high values | B-score at 10 µM | actives 0.49% (n = 310,000) | AID 2237;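 active = B-score above 5 SD of library B-scores, and initial fluorescence ratio not above library mean plus 5 SD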;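 also: positive B-score marks a calcium rise read as TRPC4 activation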
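Incubation: 45 min room-temperature Fluo4 loading, 110 s read / System: HEK293 cells stably co-expressing mouse TRPC4beta and mu-opioid receptor / Signal: Fluo4 fluorescence, kinetic / Control set: buffer (low) and maximal DAMGO (high) / Measure: integrated baseline-normalised fluorescence ratio, converted to per-well B score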
Platelet DG rel: modulates dense granule release in human platelets; human platelet-rich plasma, SFLLRN dense granule ATP release, luminescence; inhibition, %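 (compounds screened at 7.5 µM in platelet-rich plasma)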; actives 0.22% (n = 300,000);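 active = mean replicate score, as percent of positive control, at or above 50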
TRPC6 inhibitor: mouse TRPC6 channel inhibition. Q61143. HEK293-TRPC6, membrane potential dye, ACh-evoked depolarization; hits give low values. B-score at 10 µM. actives 1.1% (n = 310,000);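 active = B-score under library mean minus 3 SD, initial fluorescence not abnormally high, positive integrated signal ratio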;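 also: B-score derived from integrated fluorescence ratio over the kinetic read; more negative B-score means stronger inhibition of depolarization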
TRPC4 PAM: allosteric potentiators of mouse TRPC4 channel; Q9QUQ5; HEK293 TRPC4beta/mu-opioid, DAMGO EC20, Fluo-4 Ca2+ flux; hits give high values; actives 0.42% (n = 310,000); B-score at 10 µM;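 active = B-score of calcium response area above 5 SD of library B-scores, with initial fluorescence ratio within 5 SD of library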;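 also: B-score of integrated fluorescence ratio over time as area under calcium response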
TRPC4 spec 2: mouse TRPC4 off-target activity of TRPC6 inhibitors, second screen; shares compounds with TRPC6 inhibitor; inhibition, % at 10 µM; HEK293 TRPC4/MOR, membrane potential dye fluorescence; channel activated by saturating DAMGO dose; actives 42% (n = 920);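 active = compounds whose fluorescence signal differed from control wells by over 3 SD, either direction, in both duplicate plates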
TRPC4 spec: mouse TRPC4 off-target activity of TRPC6 inhibitors. actives 61% (n = 920). activity change, negative = inhibition, % at 10 µM. HEK293 TRPC4/mu-opioid, membrane potential fluorescence. shares compounds with TRPC6 inhibitor;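 active = rise or fall in signal beyond 3 SD of buffer-only wells in both replicate plates, either sign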;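 also: integrated kinetic ratio of fluorescence range over baseline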
HEK293 MPD ctr 2-1: second check of TRPC6 inhibitor effects in parental HEK293 cells; shares compounds with TRPC6 inhibitor; parental HEK293 membrane potential dye fluorescence; maximal acetylcholine challenge after compound addition; signal change vs control, % at 10 µM; actives 31% (n = 920); AID 2779;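 active = membrane potential signal moving either way by over 3 SD of the maximum-effect control, in both duplicate plates, meaning non-specific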
HEK293 MPD ctr-1: checks TRPC6 inhibitor effects in parental HEK293 cells. membrane potential signal change, % at 10 µM. shares compounds with TRPC6 inhibitor. parental HEK293 membrane potential dye fluorescence. actives 60% (n = 920);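 active = membrane potential signal shifting up or down by more than 3 SD of buffer-only wells, on both duplicate plates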
HEK293 MPD ctr-2: counter-screen for TRPC6 modulators: effect in parental HEK293 cells; shares compounds with TRPC6 inhibitor; membrane potential dye fluorescence; actives 51% (n = 2,400); membrane potential signal change, % at 10 µM;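 active = membrane potential signal moves up or down beyond 5 SD from buffer-only wells, on both duplicate plates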
HEK293 MPD ctr 2-2: parental HEK293 nonspecific activity of TRPC6 modulators, second screen | shares compounds with TRPC6 inhibitor | membrane potential dye fluorescence; after compound, maximal acetylcholine stimulation | inhibition, % at 10 µM | actives 14% (n = 2,400) | AID 488926;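 active = membrane potential signal drops by more than 5 SD from the mean control signal, in both duplicate plates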;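 also: plate controls were acetylcholine ECmax control wells for no effect and buffer only wells for full effect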
TRPC4/MOR mod: selectivity of TRPC6 modulators against mouse TRPC4. shares compounds with TRPC6 inhibitor. HEK293 TRPC4/mu-opioid, membrane potential fluorescence. percent change from control (negative = decrease, positive = increase), % at 10 µM. actives 69% (n = 2,400). AID 488927;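 active = membrane potential signal moved up or down beyond 5 SD of buffer control wells, in both duplicate plates, actives on both sides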;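 also: plate controls were assay buffer wells for no effect and DAMGO maximal-effect wells for full effect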
TRPC4 ctr inh 2: second selectivity test of TRPC6 modulators against mouse TRPC4; shares compounds with TRPC6 inhibitor; HEK293 TRPC4/mu-opioid, membrane potential dye fluorescence; stimulated with maximal-effect DAMGO; inhibition, % at 10 µM; actives 55% (n = 2,400); AID 488928;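 active = drop in membrane potential signal beyond 5 SD of the control wells in both duplicate plates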;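 also: TRPC4 counter screen for TRPC6 hits run under conditions tuned for TRPC6 not TRPC4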
TRPC6 inh conf: mouse TRPC6 inhibitor confirmation. shares compounds with TRPC6 inhibitor. HEK293-TRPC6, membrane potential dye, ACh-evoked depolarization. inhibition, % at 10 µM. actives 43% (n = 3,300);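 active = fluorescence ratio falls more than 5 SD below the full-stimulation control mean, in both duplicate runs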;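 also: integrated fluorescence ratio of peak minus minimum over baseline after agonist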
TRPC6 act confirm: confirmation of mouse TRPC6 activators. shares compounds with TRPC6 inhibitor. HEK293-TRPC6 membrane potential dye fluorescence, FDSS. activation, % at 10 µM. actives 11% (n = 2,800). AID 488961;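 active = ratio signal rise beyond 5 SD above unstimulated control wells' mean, seen in both duplicate runs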;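 also: plate controls were buffer EC0 wells for no effect and acetylcholine ECmax response for full effect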
Active calls of the source: *; i = inactive; . = not tested or not shown. An excerpt weighted towards active compounds, which were near 2.5% of everything screened.

SMILES	TRPC6 act	TRPC4 block	TRPC4 agonist	Platelet DG rel	TRPC6 inhibitor	TRPC4 PAM	HEK293 MPD ctr-2	HEK293 MPD ctr 2-2	TRPC4/MOR mod	TRPC4 ctr inh 2	TRPC6 inh conf	TRPC6 act confirm	others
CN1CCC(N(C)c2nc(-c3ccc([N+](=O)[O-])cc3)nc3ccccc23)CC1	i	i	i	-8	-11*	i	-296%*	69%*	-56%*	57%*	68%*	i
Cc1cccc(N2CCc3c2nc2ccccc2c3N)c1	i	-7*	i	2	-14*	i	-192%*	74%*	-49%*	98%*	81%*	i
CC(=O)OC1N=C(c2ccccc2)c2cc(C)ccc2NC1=O (configuration not stated)	i	i	i	.	i	i	.	.	.	.	.	.
CC1(C)CC(n2[nH]c(=O)c3c2NC(=O)CSC3c2ccccc2)CCO1 (configuration not stated)	i	i	i	1	i	i	.	.	.	.	.	.
CCOC(=O)C1=CC(=C2C(=O)N(CC)C(=S)N(CC)C2=O)c2ccccc2O1	i	i	i	0	i	i	.	.	.	.	.	.
CCNc1cc(N2CCNCC2)ccc1[N+](=O)[O-]	i	i	i	2	-5.7*	35*	-214%*	i	-34%*	38%*	i	i
COc1cc(OC)c(OC)cc1CNC(C)C(O)c1ccccc1 (configuration not stated)	i	i	i	3	i	i	.	.	.	.	.	.
CC1=CC(=O)NP(=O)(Oc2ccc3ccccc3c2)N1 (configuration not stated)	i	i	i	-2	i	i	.	.	.	.	.	.
CCC1(CCCC(=O)c2ccc(F)cc2)C(=O)NC(=S)NC1=O	i	i	i	-4	i	i	.	.	.	.	.	.
CCOC(=O)C1CCN(C=C2C(=O)N(C)C(=S)N(C)C2=O)CC1	i	i	i	5	-9.7*	i	.	.	.	.	i	i	TRPC4 spec 2=i;TRPC4 spec=i;HEK293 MPD ctr 2-1=i;HEK293 MPD ctr-1=i
Cc1[nH]n(-c2ccccc2)c(=O)c1C(c1ccc([N+](=O)[O-])cc1)c1c(C)[nH]n(-c2ccccc2)c1=O	i	i	i	11	-5.9*	i	i	i	i	38%*	42%*	i
CCOC(=O)c1cncn1[C@H](C)c1ccccc1	i	i	i	1	i	i	.	.	.	.	.	.
CCN1C[C@]2(COC)CC[C@H](O)[C@@]34C5C[C@H]6[C@H](O)C5[C@](O)(C[C@H]6OC)[C@@H]([C@H](OC)C23)[C@@H]14 (some centres not stated)	i	i	i	-1	i	i	.	.	.	.	.	.
COc1ccc(CCC(=O)NCCc2cnc[nH]2)cc1	i	i	i	13	i	i	.	.	.	.	.	.
C[n+]1c(-c2ccccc2)c2cc(N)ccc2c2ccc(N)cc21	i	i	i	-1	-6.7*	i	-208%*	80%*	-73%*	68%*	56%*	i
Cc1ccc(-c2cc(-c3ccccc3)cc(-c3ccccc3)[n+]2-c2ccccc2)cc1	i	i	i	0	-9.6*	33*	.	.	.	.	96%*	i	TRPC4 spec 2=54%*;TRPC4 spec=14%*;HEK293 MPD ctr 2-1=i;HEK293 MPD ctr-1=8.2%*
OCC[n+]1c2ccccc2nc2ccc(N3CCOCC3)cc21	i	i	i	11	-10*	i	-274%*	104%*	-47%*	72%*	82%*	i
CCCN1CCC[C@@H]2Cc3[nH]ncc3C[C@H]21	i	i	i	-1	i	i	.	.	.	.	.	.
O=C(Nc1ccccc1F)OC1CN2CCC1CC2 (configuration not stated)	i	i	i	2	i	i	.	.	.	.	.	.
CCCCCSc1cc(OC)c(CCN(C)C)cc1OC	i	i	i	-7	-5.3*	i	i	i	i	52%*	50%*	i
Cc1ccc(-c2cc(-c3ccc(C)cc3)[n+](-c3ccccc3)c(-c3ccc(C)cc3)c2)cc1	i	i	82*	7	-8.7*	i	.	.	.	.	101%*	i	TRPC4 spec 2=41%*;TRPC4 spec=3.5%*;HEK293 MPD ctr 2-1=i;HEK293 MPD ctr-1=6.0%*
COc1cc(-n2c(=S)[nH]c3ccccc3c2=O)c(Cl)cc1Cl	i	i	i	20	i	i	.	.	.	.	.	.
Cc1ccc(OP(=O)(NC(C)c2ccccc2)Oc2ccc(C)cc2)cc1 (configuration not stated)	i	i	i	-19	i	i	.	.	.	.	.	.
c1ccc2c(c1)CC1CNCc3cccc(c31)S2 (configuration not stated)	i	i	i	5	-7.1*	i	.	.	.	.	66%*	i	TRPC4 spec 2=62%*;TRPC4 spec=i;HEK293 MPD ctr 2-1=i;HEK293 MPD ctr-1=i
COc1cc(C[C@@H](C)N)c(OC)cc1I	i	i	i	5	-5.2*	i	i	i	i	42%*	42%*	i
CCOc1cccc(=NC2CCCCC2)c2c(C)n(C)c(C)c12	i	i	i	-5	-7.5*	i	.	.	.	.	i	i	TRPC4 spec 2=50%*;TRPC4 spec=6.9%*;HEK293 MPD ctr 2-1=-69%*;HEK293 MPD ctr-1=i
CNC(=S)N1CCn2cccc2C1c1cccnc1 (configuration not stated)	i	i	i	1	i	i	.	.	.	.	.	.
